These results are taken from ChEMBL document CHEMBL1124613, “Synthesis, tubulin binding, antineoplastic evaluation, and structure-activity relationship of oncodazole analogues” (J Med Chem, 1989).

One test concerns B16. Put plainly: Inhibition B16 melanoma cell monolayer proliferation. It counts as functional, cell-based. To be noted: Mus musculus. In short, it runs like this: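 Mouse B16 melanoma cells grown as monolayers with continuous 72-h exposure to compound. IC50 is the concentration that inhibits proliferation by 50%.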
The target of a further test is Tubulin alpha chain (Sus scrofa, UniProt P02550). Put plainly: Displacement of 5.8 uM [3H]-oncodazole from homogeneous tubulin. In outline:
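Equilibrium binding to soluble, homogeneous tubulin, measured by displacement of 5.8 μM [³H]oncodazole. IC50 (μM) is the concentration that displaces the label, given as mean ± SEM.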

Test [1] deals with Mus musculus. Put plainly: In vivo Maximum tolerated dose in syngeneic B6D2F1 female mice bearing ip implanted P388 leukemia. The class given is functional. In short, it runs like this: (§1)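 Female B6D2F1 mice given ip implants of 10⁶ P388 leukemia cells. Drug given ip on days 1-5 after implantation at 320-20 mg/kg per day; maximally tolerated dose reported in mg/kg per day. Percent increase in lifespan taken at that dose from median survival time versus untreated controls. Under 25% increase counts as negative.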

The test system of test [2] is Mus musculus. Put plainly: In vivo percent increase in life span at Maximum tolerated dose in syngeneic B6D2F1 female mice bearing ip implanted P388 leukemia; Negative. The class given is functional. In short, it runs like this:
as §1

In test [3] the test system is Mus musculus. Put plainly: Compound was tested in vivo for percent increase in life span at Maximum tolerated dose in syngeneic B6D2F1 female mice bearing intraperitoneally implanted P388 leukemia (exp 2). It counts as functional. In outline: as §1
The subject of test [4] is Mus musculus. Briefly: In vivo percent increase in life span at Maximum tolerated dose in syngeneic B6D2F1 female mice bearing ip implanted P388 leukemia. The class given is functional. In outline: as §1

Structures are written as SMILES.

Sequence of Tubulin alpha chain (P02550 whole entry, looked up): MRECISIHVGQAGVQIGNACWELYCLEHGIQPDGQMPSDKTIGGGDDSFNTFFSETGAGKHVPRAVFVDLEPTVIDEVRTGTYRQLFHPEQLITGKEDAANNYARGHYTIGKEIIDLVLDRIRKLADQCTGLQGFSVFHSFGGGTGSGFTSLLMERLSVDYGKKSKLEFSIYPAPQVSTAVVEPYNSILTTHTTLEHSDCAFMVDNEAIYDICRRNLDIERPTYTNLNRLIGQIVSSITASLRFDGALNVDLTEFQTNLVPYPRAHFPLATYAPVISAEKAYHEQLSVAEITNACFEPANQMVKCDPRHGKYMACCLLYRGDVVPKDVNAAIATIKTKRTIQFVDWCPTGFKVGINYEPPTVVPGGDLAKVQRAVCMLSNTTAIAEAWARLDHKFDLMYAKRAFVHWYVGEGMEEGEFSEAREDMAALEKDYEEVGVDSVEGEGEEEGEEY

As for `COC(=O)Nc1nc2cc(C(=O)c3cc(CN)cs3)ccc2[nH]1`, the results for the IC50 with B16 and on Tubulin alpha chain were 2 µM and 120 µM, respectively. In addition, in the test on Mus musculus [1], the MTD (in general, the largest dose that counted as tolerated) was found to be 20 mg/kg. For the same molecule, in the test with Mus musculus [2], the increase in life span (ILS) (as a rule, the gain in survival time of treated over control animals, in per cent) is recorded as less than 25%.

`COC(=O)Nc1nc2cc(C(=O)c3cc(C(=O)C(F)(F)F)cs3)ccc2[nH]1`: the values for the IC50 in the test on B16 and on Tubulin alpha chain were 0.14 µM and 16 µM, respectively.

As for `COC(=O)Nc1nc2cc(C(=O)c3cc(CC#N)cs3)ccc2[nH]1`, the half-inhibitory concentration (IC50) (in general, the concentration at which inhibition is half-maximal) with B16 was 0.02 µM; at Tubulin alpha chain it was 2.9 µM. The ILS in the test on Mus musculus [3] and with Mus musculus [4] was 80% throughout. Further, the MTD in the test on Mus musculus [1] was found to be 160 mg/kg.

In turn, `COC(=O)Nc1nc2cc(C(=O)c3cc(CC(=O)OCc4ccccc4)cs3)ccc2[nH]1` yielded a concentration for half-maximal inhibition (IC50) on Tubulin alpha chain of 5.2 µM.

Take `COC(=O)Cc1csc(C(=O)c2ccc3[nH]c(NC(=O)OC)nc3c2)c1`: the half-inhibitory concentration (IC50) is 0.04 µM in the test with B16 and 5 µM on Tubulin alpha chain. Besides, the MTD with Mus musculus [1] came to 30 mg/kg. Also, the increase in lifespan (ILS) with Mus musculus [4] was determined as 65%.

As to `COC(=O)Nc1nc2cc(C(=O)c3sccc3C)ccc2[nH]1`, half-maximal inhibition in the test on B16 (IC50) required 2 µM. In the test with Mus musculus [1], the MTD was more than 320 mg/kg. This molecule also yielded an ILS in the test with Mus musculus [2] of less than 25%.

As to `COC(=O)Nc1nc2c(C)c(C(=O)c3cccs3)ccc2[nH]1`, the IC50 with B16 is 4 µM; at Tubulin alpha chain it was 106 µM. The maximum tolerated dose (MTD) in the test with Mus musculus [1] came out at 40 mg/kg. The molecule also showed an ILS in the test on Mus musculus [2] of less than 25%.

Consider `COC(=O)Nc1nc2cc(C(=O)c3cccs3)ccc2n1C`, for which the half-maximal inhibitory concentration (IC50) in the test with B16 is 20 µM. The MTD in the test on Mus musculus [1] is 160 mg/kg. The same molecule yielded an increase in lifespan (ILS) with Mus musculus [2] of less than 25%.

For `CC(C)OC(=O)Nc1nc2cc(C(=O)c3cccs3)ccc2[nH]1`, the half-maximal inhibitory concentration (IC50) with B16 was 0.2 µM; on Tubulin alpha chain it was 14 µM. The ILS in the test with Mus musculus [3] is 30%; in the test on Mus musculus [4], 45%. Besides, in the test on Mus musculus [1], the MTD stood at 320 mg/kg.

Take `COC(=O)Nc1nc2cc(C(=O)c3cc(CC(=O)OC(C)(C)C)cs3)ccc2[nH]1`: the figures for the concentration for half-maximal inhibition (IC50) in the test on B16 and at Tubulin alpha chain were 0.07 µM and 7.5 µM, respectively. Besides, the MTD in the test on Mus musculus [1] was 160 mg/kg. Moreover, the increase in lifespan (ILS) in the test with Mus musculus [4] stood at 105%.

As to `COC(=O)Nc1nc2cc(C(=O)c3cc(C)cs3)ccc2[nH]1`, the IC50 in the test on B16 is 0.1 µM; at Tubulin alpha chain, 17.6 µM. In the test on Mus musculus [1], this molecule returned a maximum tolerated dose (MTD) of 80 mg/kg. In the test with Mus musculus [4], this molecule gave an ILS of 95%.

Take `COC(=O)Nc1nc2ccc(C(=O)c3cc(C([N+]#N)C(F)(F)F)cs3)cc2[nH]1` (centres undefined): the half-inhibitory concentration (IC50) with B16 was 0.14 µM; at Tubulin alpha chain it was 8.3 µM.

On to `COC(=O)Nc1nc2c(C)cc(C(=O)c3cccs3)cc2[nH]1`, for which the values for the 50% inhibitory concentration (IC50) with B16 and at Tubulin alpha chain were 0.06 µM and 0.86 µM, respectively. The ILS in the test on Mus musculus [3] was 50%; in the test on Mus musculus [4], 45%. Besides, in the test with Mus musculus [1], the MTD is 30 mg/kg.

As to `COC(=O)Nc1nc2cc(C(=O)c3ccc(C)s3)ccc2[nH]1`, the midpoint of inhibition in the test on B16, the IC50, lay at 10 µM. Moreover, the maximal tolerated dose (MTD) with Mus musculus [1] was 160 mg/kg. In the test with Mus musculus [2], the ILS is reported as less than 25%.

As for `COC(=O)Nc1nc2cc(C(=O)c3cccs3)ccc2[nH]1` [NOCODAZOLE], the values for the IC50 with B16 and on Tubulin alpha chain were 0.1 µM and 5.7 µM, respectively. Also, the MTD in the test on Mus musculus [1] worked out at 80 mg/kg. The molecule further displayed an ILS in the test on Mus musculus [4] of 75%.

On to `COC(=O)Nc1nc2cc(C(=O)c3cccs3)ccc2n1CCNC(=O)OCc1ccccc1`, for which, in the test on B16, the IC50 turned out to be 20 µM.

`COC(=O)Nc1nc2ccc(C(=O)c3cc(COC(=O)c4ccccc4)cs3)cc2[nH]1` returned an IC50 at Tubulin alpha chain of 1.95 µM.

For the molecule `COC(=O)Nc1nc2cc(C(=O)c3cccs3)c(C)cc2[nH]1`, the IC50 in the test on B16 turned out to be 8 µM. Moreover, in the test with Mus musculus [1], the MTD is more than 320 mg/kg. The molecule further returned an ILS in the test on Mus musculus [2] of less than 25%.

For the molecule `CCOC(=O)Cc1csc(C(=O)c2ccc3[nH]c(NC(=O)OC)nc3c2)c1`, the figures for the concentration for half-maximal inhibition (IC50) in the test with B16 and at Tubulin alpha chain were 0.02 µM and 0.88 µM, respectively. The increase in life span (ILS) with Mus musculus [3] and with Mus musculus [4] was 55% each time. Moreover, the MTD in the test with Mus musculus [1] turned out to be 80 mg/kg.

On to `COC(=O)Nc1nc2cc(C(=O)c3cc(CNC(=O)OC(C)(C)C)cs3)ccc2[nH]1`, for which the 50% inhibitory concentration (IC50) in the test on B16 amounted to 0.5 µM; at Tubulin alpha chain, 23.3 µM. The molecule also had an MTD in the test on Mus musculus [1] of 160 mg/kg. Besides, in the test with Mus musculus [2], the increase in lifespan (ILS) was less than 25%.

In turn, `CCCOC(=O)Nc1nc2cc(C(=O)c3cccs3)ccc2[nH]1` returned an IC50 in the test with B16 of 0.5 µM. The molecule further returned an MTD with Mus musculus [1] of more than 320 mg/kg. The molecule further yielded an ILS in the test with Mus musculus [2] of less than 25%.

Consider `COC(=O)Nc1nc2ccc(C(=O)c3cccs3)cc2n1C` [NOCODOZOLE], for which the half-maximal inhibitory concentration (IC50) in the test with B16 came to 40 µM. Further, the maximum tolerated dose (MTD) in the test with Mus musculus [1] is more than 320 mg/kg. Further, the increase in lifespan (ILS) in the test on Mus musculus [2] is less than 25%.

Consider `COC(=O)Nc1nc2cc(C(=O)c3cc(CC(=O)O)cs3)ccc2[nH]1`, for which the IC50 with B16 was 2 µM; at Tubulin alpha chain, 442 µM. For the same molecule, the maximum tolerated dose (MTD) in the test with Mus musculus [1] was determined as 80 mg/kg. Besides, the increase in lifespan (ILS) in the test on Mus musculus [2] was less than 25%.

For `COC(=O)Nc1nc2cc(C(=O)c3cc(CC(=O)NCCN)cs3)ccc2[nH]1`, the IC50 in the test on B16 is more than 70 µM. The same molecule registered a maximum tolerated dose (MTD) in the test on Mus musculus [1] of 80 mg/kg. In addition, in the test with Mus musculus [2], the ILS is listed as less than 25%.

Take `COC(=O)N(C)c1nc2cc(C(=O)c3cccs3)ccc2[nH]1`: 50 µM corresponded to half-maximal inhibition in the test on B16 (IC50). In addition, the MTD in the test on Mus musculus [1] was determined as 40 mg/kg. The ILS in the test on Mus musculus [2] is less than 25%.

In turn, `COC(=O)Nc1nc2cc(C(=O)c3cccs3)ccc2n1CCCCN` registered an IC50 in the test with B16 of 30 µM. This molecule returned an MTD in the test on Mus musculus [1] of 80 mg/kg. Moreover, the increase in life span (ILS) with Mus musculus [2] was less than 25%.

As for `COC(=O)Nc1nc2cc(C(=O)c3cc(CO)cs3)ccc2[nH]1`, the concentration for half-maximal inhibition (IC50) in the test with B16 is 1.8 µM; at Tubulin alpha chain, 22 µM.

In the test on B16, `CCOC(=O)Nc1nc2cc(C(=O)c3cccs3)ccc2[nH]1` yielded an IC50 of 0.2 µM. The MTD with Mus musculus [1] was 160 mg/kg. In the test with Mus musculus [2], this molecule registered an increase in life span (ILS) of less than 25%.

As for `COC(=O)Nc1nc2cc(C(=O)c3cccs3)ccc2n1CCN`, the IC50 in the test with B16 turned out to be 30 µM. The MTD in the test on Mus musculus [1] is 80 mg/kg. In the test on Mus musculus [2], this molecule returned an ILS of less than 25%.
